Screens deposited in PubChem by several laboratories.
A selection: hits, their analogues and other compounds. The true share with any hit is near 2.5%.
SMARCA2 activ: SMARCA2 (BRM) function activators, primary screen, cell-based, luminescence, high throughput; MG213 cells, MMTV-luciferase reporter, dexamethasone, overnight; activation, % at 9.1 µM; 370,000 tested, 1% active; in the data active = activation above about 7.8%;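 also: 0% = vehicle wells and 100% = reference activator wells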
SR-BI DiI-HDL act: activators of SR-BI mediated DiI-HDL uptake, primary screen, ldlA[mSR-BI] CHO cells, DiI fluorescence. 3 h; 100 = double the neutral-control signal. activation, % at 12.5 µM. 320,000 tested, 0.096% active. AID 504775, 2011;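 active = mean replicate activation of at least 60% and every replicate at or above 60%; inconclusive = mean or all-replicate condition met, but not both; inactive = mean below 60% and not all replicates reaching 60%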;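 also: 0% = median plate neutral-control signal and 100% = twice that signal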
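Material: SR-BI-overexpressing, LDLR-lacking CHO cells; schedule: compound exposure 3 h, 37 °C; reagent: DiI-labelled HDL at 10 µg/mL final; technique: bottom-read fluorescence, 550/595 nm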
SR-BI HDL uptake: inhibitors of SR-BI mediated HDL lipid uptake, primary screen, ldlA[mSR-BI] cells, fluorescence, single point | Scavenger receptor class B member 1 (Mus musculus), Q61009 | ldlA[mSR-BI] CHO cells, DiI-HDL uptake fluorescence, 3 h | inhibition, % at 12.5 µM | 320,000 tested, 0.96% active | AID 488896, 2010;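 active = mean replicate inhibition of at least 70% and a set share of replicates each scoring 70 or more; inconclusive = meets just one of the two criteria; inactive = fails both criteria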;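 also: 0% = median of neutral control wells and 100% = median of positive control wells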
Target sequence (Q61009 whole entry, looked up): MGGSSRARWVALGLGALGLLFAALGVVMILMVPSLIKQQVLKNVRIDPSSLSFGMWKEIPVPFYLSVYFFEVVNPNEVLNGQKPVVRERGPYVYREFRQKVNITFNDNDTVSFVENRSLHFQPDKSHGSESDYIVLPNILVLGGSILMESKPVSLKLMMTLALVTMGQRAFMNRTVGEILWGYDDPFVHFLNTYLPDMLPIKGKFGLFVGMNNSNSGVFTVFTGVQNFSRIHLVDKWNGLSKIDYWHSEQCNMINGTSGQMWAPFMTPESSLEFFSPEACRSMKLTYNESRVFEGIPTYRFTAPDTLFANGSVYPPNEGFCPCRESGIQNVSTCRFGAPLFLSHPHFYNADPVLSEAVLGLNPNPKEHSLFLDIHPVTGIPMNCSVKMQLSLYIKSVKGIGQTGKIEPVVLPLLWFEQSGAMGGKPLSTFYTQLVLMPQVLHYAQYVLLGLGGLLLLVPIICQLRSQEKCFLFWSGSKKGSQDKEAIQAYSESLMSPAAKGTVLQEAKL
TAG inh: inhibitors of triacylglycerol accumulation, primary screen, cell-based, uHTS, fluorescence, H9c2. AID 651582, 2012. 230,000 tested, 0.66% active. inhibition, % at 12.5 µM. H9c2 cells, Nile Red lipid (TAG) fluorescence; cells loaded with 200 µM oleic acid;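 active = pattern-corrected inhibition of lipid staining of at least 50% with the nuclear-stain viability signal not falling by more than 50%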;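 also: 0% = DMSO wells and 100% = triacsin C control wells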
Vif imaging: HIV Vif self-association inhibitors, primary screen, imaging, HEK293T, single point; inhibition, % at 7.49 µM; HEK293T cells, Vif self-association by quenched fluorescence, 24 h; 340,000 tested, 0.35% active; AID 602346, 2012; in the data active = inhibition above about 50%, passing the limit was not always enough; inconclusive = no clear call, values can overlap the other calls; inactive = below about 31%
TAG conf: triacylglycerol accumulation inhibitors, retest, confirmation, cell-based, single concentration, Nile Red fluorescence, H9c2 | shares compounds with TAG inh | 990 tested, 71% active | H9c2 lipid accumulation; cells loaded with 200 µM oleic acid | inhibition, % at 12.5 µM;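 active = mean inhibition across replicates of 40% or more; inactive = mean inhibition below 40%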;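 also: plate controls were DMSO only wells for no effect and Triacsin C treated wells for full effect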
SMARCA2 act conf: SMARCA2 (BRM) function activators, confirmation, cell-based, luminescence, triplicate; 3,500 tested, 30% active; shares compounds with SMARCA2 activ; AID 652260, 2013; MG213 cells, MMTV-luciferase with dexamethasone, overnight; MG213 cells expressing E1A, Rb sequestered; DMSO wells 0%, reference activator 100%; activation, % at 9.1 µM;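 active = activation above its plate's cutoff, the mean activation of tested wells plus 3 SD, cut at about 7.9% in these data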
VP16 Luc act: GAL4-VP16 luciferase reporter activation, counter-screen for SMARCA2 (BRM) activator project, cell-based, pG5luc, luminescence, high throughput | shares compounds with SMARCA2 activ | HEK293 GAL4-VP16 pG5luc reporter; scaled: DMSO wells 0%, SAHA wells 100% | activation, % at 9.1 µM | 3,500 tested, 41% active | AID 686939, 2013;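 active = activation above the solvent-only control well mean plus 3 SD, averaged across control plates, cut at about 5.2% in these data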
Active calls of the source: *; ? = inconclusive; . = no result shown.

SMILES | SMARCA2 activ | SR-BI DiI-HDL act | SR-BI HDL uptake | TAG inh | Vif imaging | SMARCA2 act conf | VP16 Luc act | others
COc1ccc2cc(C(=O)C3CCCN(C(=O)c4cnn(C(C)C)c4)C3)ccc2c1 (stereo not given) | 1 | 12 | -12 | . | -8 | . | .
C#CCNC(=O)C[C@H]1C[C@@]2(C(=O)OC)C(=C[C@H](C(C)C)O[C@@H]2C2CC2)N(CCc2ccc(OC)c(OC)c2)C1=O | 0 | . | . | . | . | . | .
Cc1ccccc1NC(=O)Nc1nc2ccc(S(C)(=O)=O)cc2s1 | 9.2* | 18 | -18 | . | 4 | 3 | 4
CN(C)CCCNc1nc2sc3c(c2c(=O)n1CCc1ccccc1)CCCCC3 | 10* | 21 | -21 | 60* | -9 | -5 | 2 | TAG conf=34
Clc1ccc2c(NCCNC3CCCCC3)ccnc2c1 | 12* | 26 | -26 | 10 | ? | -10 | 1
COc1ccccc1Cc1c(-c2ccc(F)cc2)nc2c3ccccc3ccn12 | -1 | . | . | . | . | . | .
CCN1CCN(Cc2ccc(NC(=O)c3cc(NC(=O)c4cncc(-c5cccs5)c4)cc(OC)c3)cc2C(F)(F)F)CC1 | 11* | . | . | 57* | -3 | 5 | 1 | TAG conf=44*
CC(C)(C)OC(=O)N1CCN(c2ccc(NC(=O)Cn3nnc(-c4ccccc4)n3)cc2)CC1 | -5 | -47 | 47 | 62* | . | . | . | TAG conf=18
CCCCS(=O)(=O)N1CCCc2nc(-c3ccccc3)ccc21 | -4 | . | . | . | . | . | .
COCCN(Cc1ccc(C)cc1)C(=O)[C@H]1O[C@@H](n2cnc(C(N)=O)n2)[C@H](O)[C@@H]1O | -3 | . | . | . | . | . | .
CS(=O)(=O)c1ccc(C(=O)OCC(=O)N2CCOCC2)cc1[N+](=O)[O-] | 8.2* | . | . | 62* | -2 | 18* | 1 | TAG conf=59*
CN(C)[C@@H]1CCN(c2ccc3c(c2)O[C@@H]2CCN(C2)S3(=O)=O)C1 | -1 | . | . | . | . | . | .
COc1ccc(Nc2ncnc3ccccc23)c(OC)c1 | 9.0* | -5 | 5 | 11 | . | -2 | 0
O=C(N/N=C/c1ccccn1)c1ccc(Cl)cc1 | 13* | 8 | -8 | -14 | 8 | -7 | 21*
Cc1ccccc1NC(=O)c1cccc(C(F)(F)F)c1 | 8.2* | -8 | 8 | . | -14 | 5 | 1
COc1cc(OC)cc(C(=O)N[C@H](C(=O)NC23CC4CC(CC(C4)C2)C3)C(C)C)c1 | 9.9* | 7 | -7 | 36 | 9 | 1 | 0
Cc1ccc(Nc2nc(N)nc(CN3CCCCCC3)n2)c(C)c1 | 1 | -1 | 1 | . | -6 | . | .
O=C1C=CC(O)C2(CO)OC12 (stereo not given) | 12* | . | . | 81* | 1 | -1 | 4 | TAG conf=86*
C/C=C/C=N\NC(=O)c1ccncc1 | 8.2* | 3 | -3 | -1 | -4 | 3 | -1
CCOC(=O)CSc1cccc2cccnc12 | 9.4* | -11 | 11 | 96* | . | -9 | 1 | TAG conf=41*
Cc1[nH]c2ccc(C(=O)N3CCCCC3)cc2c1C | 11* | -17 | 17 | 2 | 2 | 5 | 9.4*
COc1ccc(CNC(=O)CSc2nnnn2C)cc1OC | 8.5* | . | . | 6 | 13 | 2 | 1
COc1ccc2oc(-c3ccncc3)cc(=O)c2c1 | 8.7* | -1 | 1 | 0 | 13 | 13* | 6.5*
COc1ccc(-c2cc(C(=O)Nc3c(C)n(C)n(-c4ccccc4)c3=O)no2)cc1 | -1 | . | . | 3 | -9 | . | .
CCc1ccc(C=NN2CCN(Cc3ccc(C)cc3C)CC2)cc1 | -1 | . | . | . | . | . | .
SMILES | SMARCA2 activ | SR-BI DiI-HDL act | SR-BI HDL uptake | TAG inh | Vif imaging | SMARCA2 act conf | VP16 Luc act | others
O=C(N[C@H](C(=O)N1CCC[C@H]1C(=O)NCc1ccccc1)C1CCCCC1)c1ccccc1 | 0 | . | . | . | . | . | .
CSc1nsc(SCC(=O)Nc2ccccc2)n1 | 8.8* | . | . | . | 17 | 6 | 1
COc1cc(C2C(C#N)=C(N)Oc3cc4c(cc32)OCO4)cc(OC)c1OC (stereo not given) | 0 | -14 | 14 | 51* | -2 | . | . | TAG conf=71*
O=C(Nc1ccc(-c2nc3cccnc3s2)cc1)c1ccc(Br)o1 | 5 | -55 | 55 | 49 | 1 | . | .
O=C(Cc1ccccc1)Nc1nc(-c2cccs2)cs1 | 11* | -9 | 9 | 62* | -12 | 3 | 6.4* | TAG conf=32
CC(CNC(=O)[C@@H](Cc1ccccc1)NC(=O)[C@H]1O[C@@H](n2ccc(=O)[nH]c2=O)[C@H](O)[C@@H]1O)c1ccccc1 (stereo not given in full) | 0 | . | . | . | . | . | .
Cc1nc(Nc2ccncc2)c2oc3ccccc3c2n1 | 10* | 16 | -16 | . | -6 | 20* | 1
COc1ccc(-c2[nH]c(-c3ccccc3)nc2SCC(=O)NC2CCCC2)cc1 | -5 | -43 | 43 | 8 | -2 | . | .
COc1ccccc1CNC(=O)CN1C(=O)NC(c2ccccc2)(c2ccc(C)c(C)c2)C1=O (stereo not given) | -2 | -32 | 32 | 54* | -14 | . | . | TAG conf=36
CCCCCCC12Cc3cc(OC)c(OC)cc3C(O1)c1c(cc(C)oc1=O)O2 (stereo not given) | -6 | . | . | . | . | . | .
ClCCn1cnc2c(SCc3ccccc3Cl)ncnc21 | 6 | -5 | 5 | -3 | 3 | . | .
CCOc1ccc(S(=O)(=O)N(CC)CC)cc1N | -4 | 0 | 0 | -2 | -4 | . | .
C(=N\Nc1nc(N2CCCCC2)nc(N2CCCCC2)n1)/c1c[nH]c2ccccc12 | 2 | -64 | 64 | . | 1 | . | .
Cc1ccc(S(=O)(=O)N2CCCc3nc(C)c(C)cc32)cc1 | -3 | . | . | . | . | . | .
CN(C)CCNC(=O)c1cccc2ccc(-c3ccc(-c4ccccc4)cc3)nc12 | 8.6* | 11 | -11 | 60* | 17 | 24* | 0 | TAG conf=66*
CCNC(=O)C1(C)CCN(C(=O)c2cccc(Cl)c2)C1 (stereo not given) | -3 | . | . | 10 | -2 | . | .
c1ccc(C2Nc3ccccc3-c3nc4ccccc4n32)nc1 (stereo not given) | 10* | -8 | 8 | 55* | -1 | 1 | 1 | TAG conf=16
COc1ccc(NC(=O)c2cncc(Br)c2)cc1S(N)(=O)=O | 2 | 12 | -12 | -7 | -3 | . | .
COc1ccc(N2CCN(C(CNC(=O)C(C)(C)C)c3ccco3)CC2)cc1 (stereo not given) | 1 | . | . | 5 | -13 | . | .
